Screening data (PubChem)
M5 antag: human M5 muscarinic receptor antagonists, primary screen, CHO cells, Fluo-8 calcium fluorescence; Muscarinic acetylcholine receptor M5 (Homo sapiens), P08912; CHO-hM5 cells, ACh EC80; inhibition, % at 3 µM; 360,000 compounds, 0.59% hits;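 active means inhibition above a per-plate cutoff, the mean of that plate's test compounds plus 3 SD, cut at about 27% in these data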;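 further: 0% = acetylcholine EC80 with DMSO and 100% = DMSO without agonist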
Target sequence (P08912 whole entry, looked up): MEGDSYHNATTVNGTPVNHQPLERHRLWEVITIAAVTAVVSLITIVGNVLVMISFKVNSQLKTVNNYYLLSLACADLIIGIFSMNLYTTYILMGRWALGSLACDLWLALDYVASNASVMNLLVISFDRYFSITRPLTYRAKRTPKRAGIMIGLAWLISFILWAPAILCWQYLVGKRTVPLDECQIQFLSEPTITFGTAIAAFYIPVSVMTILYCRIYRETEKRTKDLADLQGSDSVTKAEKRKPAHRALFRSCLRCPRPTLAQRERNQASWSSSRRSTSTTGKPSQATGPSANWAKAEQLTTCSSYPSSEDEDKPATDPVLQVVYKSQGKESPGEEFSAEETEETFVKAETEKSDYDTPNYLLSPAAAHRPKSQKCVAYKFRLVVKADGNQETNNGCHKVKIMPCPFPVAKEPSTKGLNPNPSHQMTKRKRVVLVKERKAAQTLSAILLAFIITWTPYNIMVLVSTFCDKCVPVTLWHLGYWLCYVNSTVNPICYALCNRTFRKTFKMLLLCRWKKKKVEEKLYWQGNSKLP
M5 PAM: human M5 muscarinic receptor positive allosteric modulators, primary screen, CHO-K1 cells, Fluo-8 calcium fluorescence; activation, % at 3 µM; Muscarinic acetylcholine receptor M5 (Homo sapiens), P08912; CHO-K1 hM5, ACh EC20 PAM; 0% = ACh EC20, 100% = ACh EC100; 360,000 compounds, 0.3% hits;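 active means activation above the run cutoff, the mean activation of all test compounds plus 3 SD, cut at about 18% in these data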
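Test system: CHO-K1 hM5 cells / Doses: single-point, 3 µM nominal / Times: Post-acetylcholine fluorescence recording 140 s / Technique: Fluo-8 calcium fluorescence / Measure: Max/basal fluorescence ratio as % of EC20–EC100 ACh window / Benchmarks: low control EC20 acetylcholine (0%), high control EC100 acetylcholine (100%) / Replicates: one well per compound, no replicates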
CHRM4 PAM: human M4 muscarinic receptor positive allosteric modulators, primary screen, CHO-K1 cells, Fluo-8 calcium fluorescence; Muscarinic acetylcholine receptor M4 (Homo sapiens), P08173; CHO-K1 hM4/Gqi5, ACh EC20; 0% = ACh EC20, 100% = maximal ACh; activation, % at 3 µM; 360,000 compounds, 0.4% hits;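 active means activation above its plate's cutoff, the mean activation of sample wells plus 3 SD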
CHRM4 antagonist: human M4 muscarinic receptor antagonists, primary screen, CHO cells, Fluo-8 calcium fluorescence | CHO-hM4 cells, ACh EC80 | inhibition, % at 3 µM | 360,000 compounds, 0.73% hits;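 active means inhibition above its plate's cutoff, the mean inhibition of sample wells plus 3 SD, cut at about 27% in these data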;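 further: 0% = acetylcholine EC80 with DMSO and 100% = DMSO without agonist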
M4 ag: human M4 muscarinic receptor agonists, primary screen, CHO-K1 cells, Fluo-8 calcium fluorescence | Muscarinic acetylcholine receptor M4 (Homo sapiens), P08173 | CHO-K1 hM4/Gqi5; vehicle 0%, full acetylcholine response 100% | activation, % at 3 µM | 360,000 compounds, 0.14% hits;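 active means activation above the run mean over all test wells plus 3 SD, cut at about 32% in these data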;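 further: peak over basal fluorescence ratio per well then scaled between controls; 0% = DMSO wells and 100% = acetylcholine at EC100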
M5 ag: human M5 muscarinic receptor agonists, primary screen, CHO-K1 cells, Fluo-8 calcium fluorescence; Muscarinic acetylcholine receptor M5 (Homo sapiens), P08912; CHO-K1 hM5 cells; 0% DMSO wells, 100% maximal acetylcholine response; activation, % at 3 µM; 360,000 compounds, 0.19% hits; AID 624037, 2012;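 active means activation above the run's mean over test compounds plus 3 SD, cut at about 23% in these data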;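 further: signal is peak over basal fluorescence ratio across the kinetic read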
An asterisk follows results filed as active. The list is not random: actives were taken first. Their share in the collection is about 1.9%.

SMILES	M5 antag	M5 PAM	CHRM4 PAM	CHRM4 antagonist	M4 ag	M5 ag
CCN(CC)S(=O)(=O)c1ccc(Cl)c(C(=O)NCc2ccco2)c1	-2	11	10	4	3	-4
CCOC(=O)C1C(=O)C=C(/C=C/c2ccc(N(C)C)cc2)CC1c1ccccc1 (stereo unspecified)	20	-9	-12	13	14	29*
COc1cccc(-c2ccc(=O)n(CC(=O)Nc3ccc(C(=O)N4CCCC4)cc3)n2)c1	-1	19*	9	-4	-1	-6
CCOC(=O)c1cnc2c(CC)cccc2c1NCCN1CCOCC1	27*	-1	-13	6	1	-8
O=C(Nc1ccc(Cl)c(S(=O)(=O)N2CCCC2)c1)c1nn(CCO)c(=O)c2ccccc12	3	-8	-6	-10	14	2
CCOC(=O)C1CCN(C(=O)COC(=O)/C=C/c2cccc(OC)c2OC)CC1	3	1	18	-12	7	24*
COc1ccc(CSCCc2n[nH]c(=S)n2-c2ccccc2)cc1	4	-1	-26	48*	4	0
CN(Cc1nc2ccccc2n1C)S(=O)(=O)c1ccc(Cl)cc1	-4	4	25*	0	1	-5
CCN1CCN(C(=S)Nc2ccc3nc4n(c(=O)c3c2)CCCCC4)CC1	1	4	27*	-9	7	-1
O=C1N2CCCc3cccc(c32)C12Nc1ccccc1S2 (stereo unspecified)	24	0	9	7	1	-1
Cc1cccc(-c2cc(NCCc3cccnc3)n3nccc3n2)c1	4	-5	-6	-4	3	1
O=C(OCCN1C(=O)c2cccc3c(N4CCOCC4)ccc(c23)C1=O)c1ccccc1Cl	45*	-20	-15	40*	25	17
Cn1c(COc2ccccc2)nnc1SCC(=O)NNC(=O)C1CCCCC1	4	-3	3	-24	0	1
COCCCNC(=O)N1c2ccccc2Sc2ccccc21	-1	11	1	-2	0	-14
O=C1Nc2ccc(Br)cc2C1(O)c1ccccc1 (stereo unspecified)	-3	-1	0	-17	6	0
Cc1cc(-c2nnc(SCC(=O)Nc3nccs3)o2)no1	-15	20*	16	13	-1	7
COc1ccccc1CNc1nc(NCc2ccccc2OC)c2sccc2n1	25	-14	-10	11	12	3
CCOC(=O)N1CCC(N2CCN(S(=O)(=O)c3ccc4ccccc4c3)CC2)CC1	-1	12	10	22	4	1
Cc1cccc2sc(NC(=O)C3CCN(S(=O)(=O)c4cc([N+](=O)[O-])ccc4Cl)CC3)nc12	20	-11	-24	29*	11	4
CCCC(=O)Nc1ccc(C(=O)NNC(=S)NC(=O)c2cccs2)cc1	-2	-1	13	-9	0	1
Cc1ccccc1CNC(=O)c1ccccc1NS(C)(=O)=O	-4	19*	2	-3	1	-4
CN(C)Cc1c(OC(=O)c2ccc(N)cc2)ccc2ccccc12	-2	11	3	-6	4	0
S=C(Nc1cccc2ccccc12)NN1CCCCCC1	9	-27	-17	35*	-1	-10
COc1ccccc1N1C(=O)c2ccc(C(=O)Nc3ccccc3O)cc2C1=O	33*	4	12	30*	21	7
CCOc1ccc(-c2cc(C(=O)N3CCN(c4ccccn4)CC3)c3ccccc3n2)cc1	-1	1	-4	9	7	1
SMILES	M5 antag	M5 PAM	CHRM4 PAM	CHRM4 antagonist	M4 ag	M5 ag
CCOC(=O)CS(=O)(=O)CC(=O)Nc1ccc([N+](=O)[O-])cc1OC	-5	20*	10	-8	1	3
CCOC(=O)c1cc(C)nnc1C(=O)OCC	11	-6	0	-6	0	1
OC[C@@H]1CN(Cc2ccccc2)C[C@H](n2cnc3c(NCc4ccncc4)ncnc32)O1	2	0	20*	-5	5	0
CCC1(c2ccc(OC)cc2)NC(=O)N(CC(=O)N2CCc3ccccc32)C1=O (stereo unspecified)	5	-7	-1	-2	19	39*
Cn1nnc2cc(C(=O)NC3CC3)ccc21	8	40*	10	11	0	0
O=C(Nc1ccc(NC(=O)c2ccco2)nc1)c1cccnc1	-8	8	21*	-9	4	-2
CCn1cc([N+](=O)[O-])c(C(=O)N2CCCCCC2)n1	-5	1	1	-12	0	-6
CCCCCCN1C2=NCCN2c2ccccc21	0	1	-22	29*	3	-5
O=C(CCn1cnc(-c2ccccc2)c1-c1ccccc1)N/N=C/c1ccc(O)cc1	5	-4	-1	-5	0	-2
O=C(Nc1ccccc1)c1ccccc1OCC(O)CN1C(=O)c2ccccc2S1(=O)=O (stereo unspecified)	22	-20	-20	32*	19	4
O=C(Nc1ccc(Oc2ccccc2)cc1)c1ccc2sc([C@H]3C[C@H](O)[C@@H](CO)O3)nc2c1	8	-3	-2	28*	9	4
O=S(=O)(Nc1ccc2c(c1)OCO2)c1cccs1	21	34*	5	-10	0	-2
CCOc1ccc(S(=O)(=O)N2CCC(C(=O)N3CCOCC3)CC2)cc1C	12	-1	-3	-4	2	-2
CC1(c2ccc(OC(F)F)cc2)NC(=O)N(CC(=O)Nc2ccc(OC(F)F)cc2)C1=O (stereo unspecified)	22	7	-7	16	38*	27*
COc1ccc(CNC(=O)c2ccc3c(c2)NC(=O)C(C)S3)cc1 (stereo unspecified)	6	-2	0	11	4	-2
Cc1ccc(O)c(C2=NNC(c3ccc(Cl)cc3)C2)c1 (stereo unspecified)	51*	21*	1	2	8	14
OCCN(CC#CC(O)(c1ccccc1)c1cccc(F)c1)CCO (stereo unspecified)	-1	4	-8	-14	0	-16
